Screening results as filed in PubChem BioAssay.
Compounds with a hit are over-represented: about 1.3% of the library has one in this group of screens.
Mdm2 ligase inh = blocks human Mdm2 ubiquitin ligase activity | Q00987 | signal enhancement, % at 5 µM | actives 0.11% (n = 210,000) | AID 1230 | cell-based MDM2 ubiquitination luciferase reporter, 2 h; 0 = plate control, 100 = twice control, blank-subtracted;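 active means signal enhancement of 30% or more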;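 further: luminescence tracks abundance of the self-degrading MDM2-luciferase fusion protein; higher signal means inhibition of MDM2 E3 ligase activity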
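Buffer or medium: Cells held in DMEM | Assay system: Stable mammalian line carrying autodegrading MDM2–luciferase fusion reporter | Quantity: 2000 cells/well | Times: 4 h settle plus 2 h compound, 37 °C | Doses: One concentration, 5 µM, with 0.2% DMSO | Technique: Luminescence with SteadyLite reagent, 15 min at room temperature | Benchmarks: Plate controls and plate blanks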
PKD1 kinase inh = inhibitors of human PKD1 kinase; actives 0.056% (n = 200,000); AID 797; inhibition, % (test concentration not listed); Q15139; PKD1 kinase fluorescence polarization assay; in the data active means inhibition above about 50%
Target sequence (Q15139 whole entry, looked up): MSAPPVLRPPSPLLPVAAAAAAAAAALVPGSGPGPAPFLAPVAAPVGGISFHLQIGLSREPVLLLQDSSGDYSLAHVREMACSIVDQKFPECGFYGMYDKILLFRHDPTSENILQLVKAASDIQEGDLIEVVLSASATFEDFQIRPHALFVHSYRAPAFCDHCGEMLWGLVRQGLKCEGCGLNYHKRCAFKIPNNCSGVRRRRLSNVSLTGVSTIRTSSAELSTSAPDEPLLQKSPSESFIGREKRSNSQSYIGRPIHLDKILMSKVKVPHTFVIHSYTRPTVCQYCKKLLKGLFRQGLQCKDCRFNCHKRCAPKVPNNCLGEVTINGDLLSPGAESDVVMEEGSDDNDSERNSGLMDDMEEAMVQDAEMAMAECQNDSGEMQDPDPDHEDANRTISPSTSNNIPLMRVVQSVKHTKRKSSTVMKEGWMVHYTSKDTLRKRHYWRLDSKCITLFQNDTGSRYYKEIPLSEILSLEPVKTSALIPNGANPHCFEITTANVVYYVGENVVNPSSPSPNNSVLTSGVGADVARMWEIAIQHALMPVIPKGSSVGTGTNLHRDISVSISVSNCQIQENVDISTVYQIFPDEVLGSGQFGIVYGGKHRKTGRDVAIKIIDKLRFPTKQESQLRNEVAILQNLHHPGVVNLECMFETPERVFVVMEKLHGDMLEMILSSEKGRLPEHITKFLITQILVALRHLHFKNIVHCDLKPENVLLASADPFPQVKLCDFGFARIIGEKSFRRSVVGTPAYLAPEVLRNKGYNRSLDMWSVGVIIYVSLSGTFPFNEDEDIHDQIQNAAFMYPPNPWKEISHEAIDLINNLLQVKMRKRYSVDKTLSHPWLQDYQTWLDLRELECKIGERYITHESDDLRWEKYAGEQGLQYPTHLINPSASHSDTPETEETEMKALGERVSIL
Hck-Nef inh = inhibitors of human Hck kinase activated by Nef. P08631. Recombinant Hck-YEEI plus Nef, Z-Lyte FRET kinase assay. inhibition, % at 20 µM. actives 0.68% (n = 220,000);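 active means Hck-Nef kinase inhibition above about 50%, limit read from the data; inactive means inhibition below that limit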
TAG inh = triacylglycerol accumulation inhibition; H9c2 cells, Nile Red lipid (TAG) fluorescence; cells loaded with 200 µM oleic acid; inhibition, % at 12.5 µM; actives 0.66% (n = 230,000); AID 651582;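 active means pattern-corrected inhibition of lipid staining of at least 50% with the nuclear-stain viability signal not falling by more than 50%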
Rad51 HR inh = Rad51 (human) homologous recombination inhibition; Q06609; hRad51 DNA strand exchange, fluorescence dequenching; inhibition, % at 10 µM; actives 0.085% (n = 200,000);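 active means inhibition above 40% at the single screening dose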
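Material: human Rad51–ssDNA filaments; Probe or stimulus: labelled 47-mer dsDNA for strand exchange; Doses: single 10 µM dose; Incubation: 37 °C 15-min filament assembly, 30-min compound preincubation, 15-min exchange; Technique: FRET fluorescence dequenching, excitation 485 nm, emission 520 nm; Measure: Fluorescence-based percent inhibition, control- and blank-normalised; Benchmarks: plate control and blank wells.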
PERK inh = human PERK inhibition, primary cell-based screen. CHO PERK-DD fusion, SEAP luminescence translation reporter. inhibition, % at 5.6 µM. actives 0.17% (n = 220,000);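 active means inhibition above the mean inhibition of all tested compounds plus 3 SD, set separately per screening campaign, cut at about 2.9% in these data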;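 further: PERK kinase domain activated by AP20187 dimerizer at 100 nM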
Hck-Nef confirm = confirmation of Hck-Nef kinase inhibitors; shares compounds with Hck-Nef inh; Recombinant Hck-YEEI:Nef, Z-Lyte FRET kinase assay; calls only at 10 µM; actives 28% (n = 1,300); AID 463188;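 active means average inhibition of at least 50%, with Z-scores no higher than 3 in both the phospho-tyrosine peptide and fluorescence counterscreens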
Hits are given with their value.

Screening C/C=C\C=C\C(=O)N1CC2(CC(c3cccc(NC(=O)CC(c4ccccc4)c4ccccc4)c3)=NO2)C[C@H]1C(N)=O (stereo partly specified) returned Mdm2 ligase inh inactive, Hck-Nef inh 78, Rad51 HR inh inactive and Hck-Nef confirm inactive.
For COc1ccc(-n2cccc2/C=C2\C(=N)N3N=C(C(C)C)SC3=NC2=O)cc1 the results were Mdm2 ligase inh inactive, PKD1 kinase inh inactive, Hck-Nef inh inactive, TAG inh inactive, Rad51 HR inh inactive and PERK inh inactive.
For O=C(COC(=O)/C=C/c1ccccc1[N+](=O)[O-])NNC(=O)c1ccc(F)cc1 the results were TAG inh inactive.
For O=C(CSc1ncnc2c1oc1ccccc12)Nc1cccc(Cl)c1 the results were Mdm2 ligase inh inactive, PKD1 kinase inh inactive, Hck-Nef inh 51, Rad51 HR inh inactive, PERK inh inactive and Hck-Nef confirm inactive.
Cc1ccc(N=C2NC(=O)/C(=C/C=C/c3ccco3)S2)cc1 was read as Mdm2 ligase inh inactive, PKD1 kinase inh inactive, Hck-Nef inh 96.6, Rad51 HR inh inactive, PERK inh inactive and Hck-Nef confirm inactive.
NC(=S)N/N=C/c1coc2c(ccc3ccccc32)c1=O was read as Mdm2 ligase inh inactive, PKD1 kinase inh inactive, Hck-Nef inh 61.4, Rad51 HR inh inactive, PERK inh inactive and Hck-Nef confirm active.
`CCOC(=O)CSC(=S)NC(=O)c1ccc(OC)cc1` gave Mdm2 ligase inh inactive, PKD1 kinase inh inactive, Hck-Nef inh 56.9, Rad51 HR inh inactive, PERK inh inactive and Hck-Nef confirm inactive.
Screening COc1ccc(N2C3=C(C(=O)CC(C)(C)C3)C(c3ccccc3OC)C3=C2CC(C)(C)CC3=O)cc1 returned Mdm2 ligase inh inactive, Hck-Nef inh 73.6, TAG inh inactive, PERK inh inactive and Hck-Nef confirm inactive.
Screening COC(C)(C)c1cc(C(C)(C)C)nc(N)n1 returned Mdm2 ligase inh inactive, PKD1 kinase inh inactive, Hck-Nef inh 102.2, Rad51 HR inh inactive, PERK inh inactive and Hck-Nef confirm inactive.
`O=C(NN1CCN(Cc2ccccc2Cl)CC1)c1ccc(Br)cc1` gave Mdm2 ligase inh inactive, PKD1 kinase inh inactive, Hck-Nef inh inactive, TAG inh inactive, Rad51 HR inh inactive and PERK inh inactive.
Screening CC(=O)NS(=O)(=O)c1ccc(NC(=O)c2cc(-c3ccc(C)c(C)c3)nc3ccccc23)cc1 returned Mdm2 ligase inh inactive, PKD1 kinase inh inactive, Hck-Nef inh 52, TAG inh inactive, Rad51 HR inh inactive, PERK inh inactive and Hck-Nef confirm active.
For O=C(O)/C=C/c1ccc([N+](=O)[O-])o1 the results were Mdm2 ligase inh inactive, PKD1 kinase inh inactive, Hck-Nef inh inactive, TAG inh inactive, Rad51 HR inh inactive and PERK inh inactive.
For CCOC(=O)c1c(/N=C/N(C)C)sc(C=O)c1-c1ccccc1 the results were Mdm2 ligase inh inactive, PKD1 kinase inh inactive, Hck-Nef inh 97.7, TAG inh inactive, Rad51 HR inh inactive, PERK inh inactive and Hck-Nef confirm inactive.
Cc1ccc(OCC(=O)Nc2ccc(-c3nc4ncccc4o3)cc2)c(C)c1 was read as Mdm2 ligase inh inactive, PKD1 kinase inh inactive, Hck-Nef inh 105.6, TAG inh inactive, Rad51 HR inh inactive, PERK inh inactive and Hck-Nef confirm inactive.
Cc1cc(NC(=O)c2ccccc2)n(-c2nc3ccccc3[nH]2)n1 was read as Mdm2 ligase inh inactive, PKD1 kinase inh inactive, Hck-Nef inh inactive, TAG inh inactive, Rad51 HR inh inactive and PERK inh inactive.
Cc1ccc(NC(=O)Cn2nc(-c3ccccc3)nc2-c2ccccc2)c(C)c1 was read as Mdm2 ligase inh inactive, PKD1 kinase inh inactive, Hck-Nef inh inactive, Rad51 HR inh inactive and PERK inh inactive.
`CC1(C(=O)NS(=O)(=O)c2ccc(Br)cc2)CCN1C(=O)CCC1CCCC1` (stereo unspecified) gave TAG inh inactive.
`CCCNC(=O)/C=C/C(=O)O` gave Mdm2 ligase inh inactive, PKD1 kinase inh inactive, Hck-Nef inh inactive, TAG inh inactive, Rad51 HR inh inactive and PERK inh inactive.
Screening Fc1ccc(/C=N/Nc2ncnc3nc[nH]c23)cc1F returned PKD1 kinase inh inactive, Hck-Nef inh 67.5, TAG inh inactive, PERK inh inactive and Hck-Nef confirm active.
CC(NC(=O)CCCc1ccccc1)c1ccncc1 (stereo unspecified) was read as TAG inh inactive.
`CN(Cc1ccon1)C(=O)C1CCN(C2CCN(CCCc3ccccc3)CC2)CC1` gave TAG inh inactive.
`O=C1NC(=Nc2ccccc2)S/C1=C\c1ccccc1` gave TAG inh inactive.
Screening O=C1ON=C(c2ccccc2)/C1=C\c1ccco1 returned Mdm2 ligase inh inactive, Hck-Nef inh 54, TAG inh inactive, Rad51 HR inh inactive, PERK inh inactive and Hck-Nef confirm inactive.
`Cc1ccsc1/C=N/Nc1ncnc2nc[nH]c12` gave Mdm2 ligase inh inactive, PKD1 kinase inh inactive, Hck-Nef inh 75.6, TAG inh inactive, Rad51 HR inh inactive, PERK inh inactive and Hck-Nef confirm active.
`Cc1cc(C(=O)COc2ccc(F)cc2Br)c(C)n1C1CC1` gave TAG inh inactive.
COc1ccc(C)cc1NC(=O)Nc1cnccn1 was read as Mdm2 ligase inh inactive, PKD1 kinase inh inactive, Hck-Nef inh 102, TAG inh inactive, Rad51 HR inh inactive, PERK inh inactive and Hck-Nef confirm active.
For Cc1cc(O)ccc1Nc1nc(-c2sc(N)nc2C)cs1 the results were Mdm2 ligase inh inactive, PKD1 kinase inh inactive, Hck-Nef inh 62, Rad51 HR inh inactive, PERK inh inactive and Hck-Nef confirm active.
`COc1cc(NC(=O)c2cccs2)c(C(=O)OCC(=O)NC(=O)NCc2ccccc2)cc1OC` gave Mdm2 ligase inh inactive, PKD1 kinase inh inactive, Hck-Nef inh 67.6, Rad51 HR inh inactive, PERK inh inactive and Hck-Nef confirm inactive.
`CN(C)CCCn1c(N)c(S(=O)(=O)c2ccccc2)c2nc3ccccc3nc21` gave Mdm2 ligase inh inactive, Hck-Nef inh 85.0, TAG inh inactive, Rad51 HR inh inactive and PERK inh inactive.
